Results reported in PubChem BioAssay AID623913 (Johns Hopkins Ion Channel Center, 2012).
Active and inactive are the calls of the source.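 Rule for the calls: active = KCNQ2 potassium channel blocked by over 30% at some tested dose, with a dose response curve fitted; inactive = no blocking at any dose, or no fitted curve.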

Target: Potassium voltage-gated channel subfamily KQT member 2 (Rattus norvegicus) (UniProt O88943)
Experiment: block of rat KCNQ2 potassium current – cell-based, FluxOR thallium flux, concentration-response, set 4, selectivity assay for KCNK9 inhibitor project, SAR follow-up (AID 623913)
Settings: KCNQ2 cells, FluxOR thallium flux fluorescence
In short: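 Material: KCNQ2-expressing CHO cells | Probe or stimulus: K+/Tl+ stimulus buffer (5x stock K2SO4 plus Tl2SO4) | Incubation: FluxOR dye loading 90 min, compound exposure 20 min, both room temperature | Signal: FluxOR thallium flux fluorescence, kinetic read | Benchmarks: XE-991 control | Replicates: at least duplicate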

Chain of Potassium voltage-gated channel subfamily KQT member 2 (Rattus norvegicus) (O88943 whole entry, looked up): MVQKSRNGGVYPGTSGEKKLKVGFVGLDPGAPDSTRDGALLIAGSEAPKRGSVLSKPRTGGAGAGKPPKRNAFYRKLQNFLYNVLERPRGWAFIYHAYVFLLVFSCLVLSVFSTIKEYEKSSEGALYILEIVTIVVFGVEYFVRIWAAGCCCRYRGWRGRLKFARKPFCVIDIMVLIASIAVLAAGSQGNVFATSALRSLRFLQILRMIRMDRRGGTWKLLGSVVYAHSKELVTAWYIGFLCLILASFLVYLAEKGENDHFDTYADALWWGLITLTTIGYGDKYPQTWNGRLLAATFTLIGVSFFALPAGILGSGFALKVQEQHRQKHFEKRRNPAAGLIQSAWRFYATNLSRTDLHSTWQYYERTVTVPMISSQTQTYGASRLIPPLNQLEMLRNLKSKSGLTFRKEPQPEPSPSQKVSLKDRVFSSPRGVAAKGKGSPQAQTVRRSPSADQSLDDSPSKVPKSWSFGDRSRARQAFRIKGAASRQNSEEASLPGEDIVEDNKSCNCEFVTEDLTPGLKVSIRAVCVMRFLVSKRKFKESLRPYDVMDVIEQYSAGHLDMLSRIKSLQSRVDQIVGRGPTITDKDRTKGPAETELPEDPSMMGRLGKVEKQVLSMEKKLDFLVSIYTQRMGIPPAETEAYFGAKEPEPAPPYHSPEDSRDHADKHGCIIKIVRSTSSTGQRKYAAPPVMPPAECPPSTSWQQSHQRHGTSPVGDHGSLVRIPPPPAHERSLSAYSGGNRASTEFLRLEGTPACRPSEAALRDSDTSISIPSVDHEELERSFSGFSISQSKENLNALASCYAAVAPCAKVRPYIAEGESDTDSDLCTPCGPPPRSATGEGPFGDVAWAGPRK

SMILES | IC50 [µM]
COc1ccc(C(=O)CCSc2nnc(-c3ccco3)n2C(C)C2CC3CCC2C3)cc1OC (stereo not given) | 11.1

Same assay, conditions: KCNQ2 cells, FluxOR thallium flux fluorescence; at 30 µM (top of the series)

SMILES | thallium flux ratio, lower = inhibition
COc1cccc(-c2n[nH]c(=S)n2[C@H](C)[C@@H]2CC3CC[C@H]2C3)c1 | inactive
CC(C1CC2CCC1C2)n1c(SCCN2CCOCC2)nnc1-c1ccco1 (stereo not given) | inactive
C[C@@H]([C@@H]1CC2CC[C@H]1C2)n1c(-c2ccsc2)n[nH]c1=S | inactive
C[C@H]([C@@H]1CC2CC[C@H]1C2)n1c(-c2ccsc2)n[nH]c1=S | inactive
COc1cccc(CCSc2nnc(-c3ccco3)n2C(C)C2CC3CCC2C3)c1 (stereo not given) | inactive
CC([C@@H]1CC2CC[C@H]1C2)n1c(-c2ccsc2)n[nH]c1=S (stereo not given in full) | inactive
C[C@H]([C@@H]1CC2CC[C@H]1C2)n1c(-c2ccccc2F)n[nH]c1=S | inactive
CC(C1CC2CCC1C2)n1c(SCCc2cccc(O)c2)nnc1-c1ccco1 (stereo not given) | inactive
CCCC(=O)C1CCN(c2ncnc3c2CN(C(=O)c2ccc(-c4ccccc4)cc2)CC3)CC1 | inactive
CC(C1CC2CCC1C2)n1c(-c2ccco2)nn(CCc2ccncc2)c1=S (stereo not given) | inactive
COc1cccc(-c2nnc(SSc3nnc(-c4cccc(OC)c4)n3C(C)C3CC4CCC3C4)n2C(C)C2CC3CCC2C3)c1 (stereo not given) | inactive
CC(C1CC2CCC1C2)n1c(N)nnc1-c1ccco1 (stereo not given) | inactive
C[C@H](C1CCCCC1)n1c(-c2ccccc2F)n[nH]c1=S | inactive
CC(C1C[C@H]2CCC1C2)n1c(-c2ccsc2)n[nH]c1=S (stereo not given in full) | inactive
COc1ccc(CSc2nnc(-c3ccco3)n2C(C)C2CC3CCC2C3)cc1OC (stereo not given) | inactive
C[C@H](C1CCCCC1)n1c(-c2ccsc2)n[nH]c1=S | inactive
C[C@@H]([C@@H]1CC2CC[C@H]1C2)n1c(-c2ccco2)n[nH]c1=S | inactive
COc1ccc(NC(=O)CSc2nnc(-c3ccco3)n2C(C)C2CC3CCC2C3)cc1OC (stereo not given) | inactive
CC(C1CCN(C)CC1)n1c(-c2ccco2)n[nH]c1=S (stereo not given) | inactive
COc1cccc(-c2n[nH]c(=S)n2[C@H](C)C2CCCCC2)c1 | inactive
CC(C1CC2CCC1C2)n1c(SCCc2ccccn2)nnc1-c1ccco1 (stereo not given) | inactive
CC(C1CC2CCC1C2)n1c(SCC(=O)N2CCN(C)CC2)nnc1-c1ccco1 (stereo not given) | inactive
C[C@H]([C@@H]1CC2CC[C@H]1C2)n1c(-c2ccco2)n[nH]c1=S | inactive
COc1ccc(CC(=O)NCc2ccccc2-c2ccccc2C(=O)NCc2ccc(F)cc2F)cc1 | inactive
